Experimental findings from the M2OR odorant receptor database are described below.

Holding throughout (conditions): stereoisomer not certain
For one assay, the target named is T1, Or5p80 (Mus musculus) (UniProt Q8VG42).
T1 sequence (whole entry): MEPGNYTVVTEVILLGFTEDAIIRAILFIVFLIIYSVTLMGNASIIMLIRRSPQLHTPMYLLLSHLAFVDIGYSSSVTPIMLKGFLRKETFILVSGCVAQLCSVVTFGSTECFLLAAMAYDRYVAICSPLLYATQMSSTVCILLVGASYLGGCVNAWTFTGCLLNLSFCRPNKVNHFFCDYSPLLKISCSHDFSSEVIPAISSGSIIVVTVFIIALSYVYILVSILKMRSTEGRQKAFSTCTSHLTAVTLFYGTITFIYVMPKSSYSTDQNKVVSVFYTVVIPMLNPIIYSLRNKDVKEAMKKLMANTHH
A digest of the protocol:
(§1)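 Assay methods differ from source to source, frequently being transient luciferase assays in mammalian cell lines. For each receptor–molecule pair, the label responsive (active) applies when the original authors judged the measured signal statistically different from baseline, and non-responsive (inactive) applies otherwise.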

For another assay, the target named is T2, Or7a40 (Mus musculus) (UniProt Q9JHB2).
T2 sequence (whole entry): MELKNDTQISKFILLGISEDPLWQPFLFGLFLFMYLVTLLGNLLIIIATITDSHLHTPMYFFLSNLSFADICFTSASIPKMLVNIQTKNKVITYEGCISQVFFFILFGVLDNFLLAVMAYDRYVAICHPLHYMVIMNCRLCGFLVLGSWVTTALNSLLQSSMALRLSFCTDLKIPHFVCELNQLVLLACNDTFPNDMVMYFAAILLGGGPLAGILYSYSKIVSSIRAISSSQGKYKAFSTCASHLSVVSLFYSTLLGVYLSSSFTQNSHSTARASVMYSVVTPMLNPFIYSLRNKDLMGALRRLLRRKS
A digest of the protocol: as §1

The next assay addresses Or8b3 (Mus musculus) (UniProt Q60886). A digest of the protocol:
as §1

A further assay concerns the target UniProt A2ASV2. A digest of the protocol:
as §1

A further assay deals with UniProt A0PK57. A digest of the protocol: as §1
Another assay has as its system Q8N628 T20A L289V. A digest of the protocol: as §1
The test system of the next assay is Q8NGC2 A119T. A digest of the protocol:
as §1

Another assay concerns Q8NGH7 D88N. A digest of the protocol:
as §1

In another assay the test system is Q8VF87 A279V. A digest of the protocol:
as §1

The test system of a further assay is Q8VF87 E162D. A digest of the protocol: as §1
A further assay deals with Q8VF87 I202L. A digest of the protocol:
as §1

For another assay, the system named is Q8VF87 L210I. A digest of the protocol: as §1
For assay [1], the system named is Q8VF87 V108T E162D V184F I202L L210I A279V. A digest of the protocol: as §1
Assay [2] relates to Q8VF87 V108T E162D V184F I202L L210I. A digest of the protocol:
as §1

For assay [3], the system named is Q8VF87 V108T E162D V184F I202L. A digest of the protocol:
as §1

Another assay deals with Q8VF87 V108T E162D V184F. A digest of the protocol:
as §1

The next assay concerns Q8VF87 V108T E162D. A digest of the protocol: as §1
The subject of a further assay is Q8VF87 V108T. A digest of the protocol: as §1
In another assay the test system is Q8VF87 V184F. A digest of the protocol:
as §1

Chain of UniProt A2ASV2 (A2ASV2 as listed by the source): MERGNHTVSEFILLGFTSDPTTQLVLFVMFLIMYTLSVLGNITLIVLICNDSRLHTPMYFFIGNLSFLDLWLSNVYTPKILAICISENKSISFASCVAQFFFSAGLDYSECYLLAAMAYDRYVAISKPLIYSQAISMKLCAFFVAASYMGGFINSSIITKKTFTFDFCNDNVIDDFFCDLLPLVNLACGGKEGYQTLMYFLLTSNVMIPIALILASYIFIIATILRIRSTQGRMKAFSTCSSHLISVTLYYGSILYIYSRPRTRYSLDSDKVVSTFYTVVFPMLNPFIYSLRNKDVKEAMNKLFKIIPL
Chain of Or8b3 (Mus musculus) (Q60886 whole entry): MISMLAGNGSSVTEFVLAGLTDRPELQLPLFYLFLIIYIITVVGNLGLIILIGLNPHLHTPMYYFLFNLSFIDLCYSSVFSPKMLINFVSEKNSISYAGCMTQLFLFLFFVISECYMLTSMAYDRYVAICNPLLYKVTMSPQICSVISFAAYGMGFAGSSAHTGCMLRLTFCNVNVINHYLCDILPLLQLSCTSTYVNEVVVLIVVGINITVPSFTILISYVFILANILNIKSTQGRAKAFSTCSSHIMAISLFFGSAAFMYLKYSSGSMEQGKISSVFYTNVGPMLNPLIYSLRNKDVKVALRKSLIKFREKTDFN
Chain of UniProt A0PK57 (A0PK57 as listed by the source): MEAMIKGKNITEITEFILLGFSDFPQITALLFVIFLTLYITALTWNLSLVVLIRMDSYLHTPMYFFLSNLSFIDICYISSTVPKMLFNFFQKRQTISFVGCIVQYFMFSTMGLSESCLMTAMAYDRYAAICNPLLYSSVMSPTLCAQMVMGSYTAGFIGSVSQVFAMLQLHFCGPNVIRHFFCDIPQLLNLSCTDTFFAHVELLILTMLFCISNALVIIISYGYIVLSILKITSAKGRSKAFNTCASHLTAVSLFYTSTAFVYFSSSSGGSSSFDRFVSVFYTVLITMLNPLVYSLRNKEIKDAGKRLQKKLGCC

`CCCCCCCCS`: the “odorant receptor agonist call” value with Or5p80 (Mus musculus) and with Or7a40 (Mus musculus) was “inactive” in each case.

For `CCCCCCCCCC(=O)[O-].[H+]`, the “odorant receptor agonist call” value in the assay with Or5p80 (Mus musculus) and in the assay with Or7a40 (Mus musculus) was “inactive” in each case.

As for `c1ccccc1`, the “odorant receptor agonist call” value with Or5p80 (Mus musculus) and with Or7a40 (Mus musculus) was “inactive” throughout.

Consider `CCC(=O)O`, for which the “odorant receptor agonist call” value with Or5p80 (Mus musculus) and with Or7a40 (Mus musculus) was “inactive” throughout.

With `CCCC(C)=O`, the “odorant receptor agonist call” value with Or5p80 (Mus musculus) and with Or7a40 (Mus musculus) was “inactive” in each case.

On to `O=c1ccc2ccccc2o1`, for which the “odorant receptor agonist call” value with Or5p80 (Mus musculus), with Or8b3 (Mus musculus) and with UniProt A2ASV2 was “active” in each case. In addition, in the assay with Or7a40 (Mus musculus), the “odorant receptor agonist call” value was “inactive”.

For `CC1CCCCCCCCCCCCC(=O)C1` (configuration not stated), in the assay with UniProt A0PK57, the “odorant receptor agonist call” value is “inactive”.

As for `CCCCCC=O`, the “odorant receptor agonist call” value in the assay with Or5p80 (Mus musculus) and with Or7a40 (Mus musculus) was “inactive” throughout.

For `CCCCCCC=CCCC=O`, the “odorant receptor agonist call” value in the assay on Q8N628 T20A L289V, in the assay on Q8NGC2 A119T and in the assay on Q8NGH7 D88N was “inactive” throughout.

As for `CCC(=O)C(=O)CC`, the “odorant receptor agonist call” value with Or5p80 (Mus musculus) and with Or7a40 (Mus musculus) was “inactive” each time.

As to `CCCCCCCCCS`, the “odorant receptor agonist call” value with Or5p80 (Mus musculus) and with Or7a40 (Mus musculus) was “inactive” in each case.

With `CC(=O)OCc1ccccc1`, the “odorant receptor agonist call” value in the assay with Or5p80 (Mus musculus) and in the assay with Or7a40 (Mus musculus) was “inactive” in each case.

Regarding `O=C1CCOc2ccccc21`, the “odorant receptor agonist call” value with Or5p80 (Mus musculus), with Or7a40 (Mus musculus), in the assay with Or8b3 (Mus musculus) and with UniProt A2ASV2 was “inactive” throughout.

In the case of `C=C(C)C1CCC(C)C(=O)C1` (configuration not stated), the “odorant receptor agonist call” value with Or5p80 (Mus musculus) and in the assay with Or7a40 (Mus musculus) was “inactive” throughout.

As for `C=CCOC(=O)CCCCCC`, the “odorant receptor agonist call” value with Or5p80 (Mus musculus) and in the assay with Or7a40 (Mus musculus) was “inactive” throughout.

On to `CCCCC(C)=O`, for which the “odorant receptor agonist call” value with Or5p80 (Mus musculus) and with Or7a40 (Mus musculus) was “inactive” in each case.

In the case of `O=C1Cc2ccccc2O1`, the “odorant receptor agonist call” value with Or5p80 (Mus musculus) and with Or7a40 (Mus musculus) was “inactive” in each case.

With `CCCCC(=O)CC`, the “odorant receptor agonist call” value with Or5p80 (Mus musculus) and with Or7a40 (Mus musculus) was “inactive” in each case.

Consider `CCCCOC=O`, for which the “odorant receptor agonist call” value in the assay with Or5p80 (Mus musculus) and in the assay with Or7a40 (Mus musculus) was “inactive” each time.

Take `CCCCOC(=O)C(C)OC(=O)CCC` (configuration not stated): the “odorant receptor agonist call” value in the assay with Or5p80 (Mus musculus) and with Or7a40 (Mus musculus) was “inactive” in each case.

As to `COc1cc(C(=O)O)ccc1O`, the “odorant receptor agonist call” value with Or5p80 (Mus musculus) and with Or7a40 (Mus musculus) was “inactive” throughout.

`CC(=O)OCC=C(C)C`: the “odorant receptor agonist call” value in the assay with Or5p80 (Mus musculus) and with Or7a40 (Mus musculus) was “inactive” in each case.

In the case of `CC(C)=CCCC(C)=CCO`, the “odorant receptor agonist call” value with Or5p80 (Mus musculus) and in the assay with Or7a40 (Mus musculus) was “inactive” each time.

On to `CCCCCCC(C)=O`, for which the “odorant receptor agonist call” value with Or5p80 (Mus musculus) and with Or7a40 (Mus musculus) was “inactive” throughout.

Consider `CCC(S)C(C)CO` (configuration not stated), for which the “odorant receptor agonist call” value (with Q8VF87 A279V; with Q8VF87 E162D; with Q8VF87 I202L; with Q8VF87 L210I; in assay [1]; in assay [2]) was “inactive” in each case. Further, the “odorant receptor agonist call” value (in [3]; with Q8VF87 V108T E162D V184F; with Q8VF87 V108T E162D; in the assay on Q8VF87 V108T; with Q8VF87 V184F) was “inactive” throughout.

As to `CCCCCCOC(C)=O`, the “odorant receptor agonist call” value in the assay with Or5p80 (Mus musculus) and with Or7a40 (Mus musculus) was “inactive” each time.

On to `CCCC(=O)C(C)=O`, for which the “odorant receptor agonist call” value in the assay with Or5p80 (Mus musculus) and with Or7a40 (Mus musculus) was “inactive” in each case.
